Results from paper PMC6263152 (Journal of medicinal chemistry, 2018).

Experiments:
[1] = Optical properties in 1× PBS; assay type: physicochemical; conditions: pH 7.5
Defluoridation stability = assay type: in vitro ADME
[2] = system: PC3-PIP (PSMA+) and PC3 (PSMA−) cell containing tissue; experiment: PET/CT imaging in mice bearing PC3 and PC3-PIP cells; assay type: in vivo, C57BL/6 mice
Outline: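 Male C57BL/6 mice received s.c. 3 × 10^6 (18 mg) PC3 cells in the left flank and PC3-PIP cells in the right flank (n = 6); mice without cells served as controls (n = 5). 15 min later, [18F]-labelled test compound (80 μCi, 2.5 nmol, 100 μL) was given i.v. by tail vein. A 10 min CT then a 15 min PET scan were acquired at 2 and 6 h, shown as maximum intensity projections.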

[3] = system: PC3-PIP (PSMA+) vs PC3 (PSMA−) cell containing myocutaneous tissue; experiment: Ex vivo γ-scintillated biodistribution in mice bearing PC3 and PC3-PIP cells; parameters: species or system C57BL/6 mice; conditions: 2 h after iv injection, γ-scintillation of excised tissue
Outline: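 Male C57BL/6 mice, 5–6 weeks old, 20–25 g (n = 6), were given 3 × 10^6 (18 mg) PC3 cells s.c. in the left flank and PC3-PIP cells in the right flank. After 15 min, radiotracer (100 μL, 80 μCi, 25 μM; 2.5 nmol) went i.v. via the tail vein. Mice were killed by cervical dislocation at 2 h. Organs and flank myocutaneous tissue were weighed and γ-counted as %ID per gram, mean ± SEM.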

PC3 (PSMA−) cells = experiment: FACS flow cytometry nonspecific binding control, PC3 cells
Outline: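 PSMA− PC3 cells (luciferase/GFP-expressing) were incubated with 0.1–100 nM test compound for 1 h at 37 °C. Cell-bound fluorescence was read by flow cytometry in the Cy3 channel (488 nm, 22 mW excitation; 620/30 emission filter). Curves were fitted with a two-parameter exponential function. Flow experiments were run in duplicate.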

CC1(C)C(/C=C/C=C2\N(CCCCCC(=O)NCCCC[C@H](NC(=O)N[C@H](CCC(=O)O)C(=O)O)C(=O)O)c3ccc(S(=O)(=O)O)cc3C2(C)C)=[N+](CCCCCC(=O)NCCCCn2cc(C[N+](C)(C)C[B-](F)(F)F)nn2)c2ccc(S(=O)(=O)O)cc21 [[^19F]-4, ((((1-(4-(6-(2-((E)-3-((Z)-1-(6-(((S)-5-Carboxy-5-(3-((R)-1,3-dicarboxypropyl)ureido)pentyl)amino)-6-oxohexyl)-3,3-dimethyl-5-sulfoindolin-2-ylidene)prop-1-en-1-yl)-3,3-dimethyl-5-sulfo-3H-indol-1-ium-1-yl)hexanamido)butyl)-1H-1,2,3-triazol-4-yl)methyl)dimethylammonio)methyl) Trifluoroborate]
Extinction coefficient ([1]; 1 mM PBS): 159 000 M^−1 cm^−1
Quantum yield φ [1]: 0.06
Defluoridation (Defluoridation stability; 7 days room temperature incubation with fetal bovine serum): Less than 1%
Chemical decomposition (defluoridation) (Defluoridation stability; physiological conditions): not observed
Liberation of [18F]-fluoride ion (defluoridation) in vivo [2]: not observed
Activity in PC3-PIP (PSMA+) vs PC3 (PSMA−) containing myocutaneous tissue [3]: 175 fold
Nonspecific binding to PC3 (PC3 (PSMA−) cells): not observed
